# This is a sample that favours compounds with a hit; in the whole collection about 3.7% have one here.
# KCNQ1 block – human KCNQ1 channel inhibition; P51787; AID 2642; CHO-K1 KCNQ1, FluxOR thallium flux fluorescence; active compounds read high; 1.3% of 310,000 active; B-score at 10 µM;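 active means compounds whose thallium flux B-score, printed positive for inhibition, exceeds three library SD while starting fluorescence stays within three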;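 further: channel opened by potassium depolarization with thallium stimulus after 20 min compound exposure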
# Kir21 block – inhibitors of mouse Kir2.1 inward-rectifier potassium channel; P35561; HEK293-Kir2.1, FluxOR thallium flux fluorescence; active compounds read low; B-score at 10 µM; 0.85% of 310,000 active; AID 1672;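 active means fluorescence ratio B-score at or below minus 3 SD of library scores, with starting-brightness B-score within 2 SD, cut at about -4.2 in these data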;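 further: channel flux triggered by added potassium and thallium sulfate stimulus; B-score of peak minus minimum fluorescence over baseline after thallium stimulus; more negative B-score means stronger Kir2.1 block with less thallium influx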
# KCNK3 inh – human KCNK3 channel inhibition, primary screen; O14649; CHO-KCNK3 thallium flux, FluxOR fluorescence; active compounds read low; B-score at 10 µM; 0.84% of 340,000 active;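 active means B-score under library mean minus 4 SD, starting fluorescence ratio at most library mean plus 5 SD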;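 further: more negative B-score means stronger inhibition of thallium flux through KCNK3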
# hERG protect – hERG (human) protection from proarrhythmic block | CHO-hERG, FluxOR thallium flux, dofetilide IC70 present | 0.51% of 310,000 active | activation (rescue from dofetilide block), less the hit threshold, % at 10 µM | AID 1511 | Q12809;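 active means activation above the mean of controls blocked by dofetilide plus 5 SD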;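 further: thallium influx through hERG after potassium depolarization seen as dye fluorescence rise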
# KCNQ1 pot – potentiators or activators of human KCNQ1 potassium channel; P51787; CHO-K1 KCNQ1, thallium flux FluxOR fluorescence; active compounds read high; B-score at 10 µM; 0.35% of 310,000 active; AID 2648;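 active means fluorescence ratio B-score, a plate-corrected score, at least three library SD, with initial intensity B-score within 5 SD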
#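 Doses: Single concentration per compound, DMSO matched to controls | Test system: KCNQ1-transfected CHO-K1 cells | Timing: 90 min dye loading and 20 min compound exposure, both at room temperature | Measured by: Kinetic FluxOR thallium fluorescence, 10-s 1-Hz baseline, 110-s post-stimulus read | Medium: Assay buffer with matched DMSO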
# KCNK9 block – inhibitors of human KCNK9 two-pore domain potassium channel; B-score at 10 µM; HEK293 KCNK9, FluxOR thallium flux fluorescence; active compounds read low; AID 488922; Q9NPC2; 1.2% of 310,000 active;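 active means ratio B-score over 3 SD below the library mean, with starting fluorescence within 5 SD of its mean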;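 further: negative B-score means less thallium flux so channel inhibition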
# Target sequence (Q9NPC2 whole entry, looked up, the tested form may be a part): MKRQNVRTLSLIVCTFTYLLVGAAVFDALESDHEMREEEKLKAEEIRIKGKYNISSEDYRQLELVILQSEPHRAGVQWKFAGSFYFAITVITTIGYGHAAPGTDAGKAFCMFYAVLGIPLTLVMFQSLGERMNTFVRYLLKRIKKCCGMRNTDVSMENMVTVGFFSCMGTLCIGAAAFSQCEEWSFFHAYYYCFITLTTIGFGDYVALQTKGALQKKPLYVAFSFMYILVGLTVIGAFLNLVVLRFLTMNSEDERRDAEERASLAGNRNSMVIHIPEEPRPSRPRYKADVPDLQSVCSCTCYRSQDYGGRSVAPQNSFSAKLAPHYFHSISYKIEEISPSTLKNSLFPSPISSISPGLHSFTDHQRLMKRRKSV
# KCNK9 inh conf – confirmation of human KCNK9 potassium channel inhibitors. shares compounds with KCNK9 block. HEK293 KCNK9 cells, FluxOR thallium flux fluorescence. inhibition, % at 10 µM. 43% of 4,900 active. AID 492992;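 active means thallium signal inhibited by more than 5 SD of the compound-free buffer control wells, on both duplicate plates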
# Kir21 sel – mouse Kir2.1 off-target activity of KCNK9 modulators. 4% of 4,900 active. inhibition, % at 10 µM. shares compounds with KCNK9 block. Kir2.1 cells, FluxOR thallium flux fluorescence;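 active means thallium signal drop more than 5 SD beyond the mean of the no-compound control wells, seen in both duplicate plates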;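 further: signal is fluorescence rise after thallium addition divided by baseline fluorescence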
# KCNK9 uninduced – non-induced cell nonspecific activity of KCNK9 modulators | shares compounds with KCNK9 block | non-induced KCNK9-HEK293, FluxOR thallium flux | inhibition, % at 10 µM | 40% of 4,900 active;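 active means thallium signal drop beyond 5 SD of the untreated control mean, on both duplicate plates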
# Numbers stand for hits; i = inactive; nt = no result shown.
SMILES,KCNQ1 block,Kir21 block,KCNK3 inh,hERG protect,KCNQ1 pot,KCNK9 block,KCNK9 inh conf,Kir21 sel,KCNK9 uninduced
Cc1cc(C)c(-c2csc(NC(=O)COC(=O)c3ccc4c(c3)OCO4)n2)c(C)c1,i,i,i,i,i,i,i,i,i
COc1ccc(NC(=S)NCc2ccco2)cc1,i,i,i,i,i,i,nt,nt,nt
O=C(CCC1CCN(Cc2ccc(Cl)cc2)CC1)NC1CC1,i,i,i,i,i,i,nt,nt,nt
CC1C(=O)C(C)C(c2cccc(Br)c2)NC1c1cccc(Br)c1 (stereo not drawn),i,i,i,i,i,i,nt,nt,nt
Cc1ccc(NC(=O)NNC(=O)c2cc3ccccc3cc2O)c(C)c1,i,i,i,i,i,i,nt,nt,nt
O=C(COc1ccc([N+](=O)[O-])cc1)N/N=C/c1cc([N+](=O)[O-])ccc1N1CCOCC1,i,i,i,i,i,i,nt,nt,nt
CCOc1cc(C)c(C(C)C)cc1S(=O)(=O)n1cnc(C)c1,i,i,i,i,i,i,i,i,i
COc1ccc(CNC(=O)C2CCN(S(=O)(=O)c3c(C)noc3/C=C/N(C)C)CC2)cc1,i,i,i,i,i,i,nt,nt,nt
CCCOc1ccc(CNC(=O)c2ccc3c(c2)N(CC)CCS3)cc1,i,i,i,i,i,i,i,i,i
CCOc1ccccc1OCCOCCOc1c(Cl)cccc1Cl,i,i,i,i,i,-9,i,i,37.5%
COc1cc(/C=C2\C(=N)N3N=CSC3=NC2=O)ccc1OS(=O)(=O)c1ccccc1,i,i,i,i,i,i,nt,nt,nt
CC(C)c1ccc(NC(=O)COC(=O)COc2ccccc2)cc1,i,i,i,i,i,i,nt,nt,nt
Nc1c(S(=O)(=O)c2cccs2)c2nc3ccccc3nc2n1Cc1ccc2c(c1)OCO2,i,i,i,i,i,-12,32%,i,40%
Cc1ccc(S(=O)(=O)N2CCOC2CNC(=O)C(=O)NCCCN2CCOCC2)cc1 (stereo not drawn),i,i,i,i,i,i,nt,nt,nt
CCc1nnc(NC(=O)CN2CCN(Cc3ccccc3Cl)CC2)s1,i,i,i,i,i,i,nt,nt,nt
CCOC(=O)C1=C(c2cccc(Oc3ccccc3)c2)NC(=S)NC1C (stereo not drawn),nt,nt,i,nt,nt,nt,nt,nt,nt
Cc1ccc(-c2ccc(/C=C3\C(=O)ON=C3c3ccccc3)o2)c([N+](=O)[O-])c1,i,i,i,i,8,i,i,i,32%
Brc1ccc(CNc2nc3ccccc3n2CCN2CCCCC2)cc1,i,i,i,i,i,i,nt,nt,nt
CCOC(=O)CSc1nc(C2CC2)cc(-c2ccc(Cl)cc2)c1C#N,i,i,i,i,i,-9.5,54%,i,i
COc1ccccc1NC(=O)Nc1nc(CC(=O)NCc2ccccn2)cs1,i,i,i,i,i,i,nt,nt,nt
COc1ccccc1/C=C(/CC(=O)NCc1ccc(F)cc1)c1nc2ccccc2s1,i,i,i,i,i,-16,66%,i,36%
COc1ccc(Cl)cc1NC(=O)CN(C)CC(=O)Nc1c(C)n(C)n(-c2ccccc2)c1=O,nt,nt,i,nt,nt,nt,nt,nt,nt
CCN1CCN(C(=O)CCc2ccc(S(=O)(=O)NCCc3ccccc3)cc2)CC1,i,i,i,i,i,i,nt,nt,nt
COC(=O)C(=Cc1ccccc1[N+](=O)[O-])C(=O)OC,i,i,i,i,i,i,nt,nt,nt
Cc1ccc(S(=O)(=O)/C=C/c2ccccc2)cc1,i,i,i,i,i,i,nt,nt,nt
O=C(Cc1cn(Cc2cccc(Cl)c2)c2ccccc12)N1CCCCCC1,i,i,i,i,i,-11,54%,36%,38%

# High-throughput results as filed in PubChem BioAssay.
